Active and inactive are the calls of the source. No cut-off for these calls is given here.
What was measured:
[1] = Cytotoxicity against human MDM cells assessed as cell viability at 0 to 10 uM by MTT assay; format: cell-based; conditions: read-out: Activity
Outline: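 Infected day 14 MDM were exposed to compound, up to 10 μM in parallel antiviral assays or extended to 1,000 μM for TC50. On day 7, half the medium was removed and 100 μg MTT added per well for 5 h at 37°C. Formazan was dissolved in acidified isopropanol with 10% Triton X-100 and A560 read. Viability was expressed vs DMSO controls; TC50 by nonlinear regression (n = 3).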

[2] = Inhibition of Vpu ion channel in HIV1 G-92NG003-G3 in human MDM assessed as inhibition of vrius release; set-up: species or system Human immunodeficiency virus 1
[3] = Inhibition of Vpu ion channel in HIV1 92TH001 in human MDM assessed as inhibition of vrius release; set-up: species or system Human immunodeficiency virus 1
[4] = Inhibition of Vpu ion channel in HIV1 93BR029 in human MDM assessed as inhibition of vrius release; set-up: species or system Human immunodeficiency virus 1
[5] = Inhibition of Vpu ion channel in HIV1 92UG029 in human MDM assessed as inhibition of vrius release; set-up: species or system Human immunodeficiency virus 1
[6] = Inhibition of Vpu ion channel in HIV1 1064.52 in human MDM assessed as inhibition of vrius release; set-up: species or system Human immunodeficiency virus 1
[7] = Selectivity index, ratio of TC50 for human MDM cells to EC50 for HIV1 5705.72 infected in human MDM cells; format: toxicity, cell-based; conditions: read-out: Selectivity Index
[8] = Selectivity index, ratio of TC50 for human MDM cells to EC50 for HIV1 MDR3761 infected in human MDM cells; format: toxicity, cell-based; conditions: read-out: Selectivity Index
MDM [9] = assay: Inhibition of Vpu ion channel in 0.01 MOI HIV1 Ba-L infected in 14 days differentiated human MDM cells assessed as number of gag copy; format: cell-based; conditions: Human immunodeficiency virus 1
Outline: (§1)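 MDM differentiated for 7, 10 or 14 days were infected with HIV-1 Ba-L across a range of MOIs, washed three times with PBS and cultured 7 days with 10 μM compound or equal-volume DMSO. On day 7 postinfection, supernatant RT activity was measured (and infectivity on TZM-bl cells). Cell lysates went to real-time PCR for LTR-gag DNA, normalised to albumin copies.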

MDM [10] = assay: Inhibition of Vpu ion channel in 0.05 MOI HIV1 Ba-L infected in 14 days differentiated human MDM cells assessed as number of gag copy; format: cell-based; conditions: Human immunodeficiency virus 1; outline: as §1
MDM [11] = assay: Inhibition of Vpu ion channel in 0.001 to 0.01 MOI HIV1 Ba-L infected in 10 days differentiated human MDM cells assessed as viral inhibition by RT assay; format: cell-based; conditions: Human immunodeficiency virus 1; outline: as §1
MDM [12] = assay: Inhibition of Vpu ion channel in 0.01 MOI HIV1 Ba-L infected in 10 days differentiated human MDM cells assessed as viral inhibition by TZM-bl infectivity assay; format: cell-based; conditions: Human immunodeficiency virus 1; outline: as §1
MDM [13] = assay: Inhibition of Vpu ion channel in 0.001 MOI HIV1 Ba-L infected in 10 days differentiated human MDM cells assessed as viral inhibition by TZM-bl infectivity assay; format: cell-based; conditions: Human immunodeficiency virus 1; outline: as §1
MDM [14] = assay: Inhibition of Vpu ion channel in 0.001 MOI HIV1 Ba-L infected in 14 days differentiated human MDM cells assessed as viral inhibition by TZM-bl infectivity assay; format: cell-based; conditions: Human immunodeficiency virus 1; outline: as §1
MDM [15] = assay: Inhibition of Vpu ion channel in 0.05 MOI HIV1 Ba-L acutely infected in 14 days differentiated human MDM cells assessed as viral release after 7 days relative to control; format: cell-based; conditions: Human immunodeficiency virus 1
Outline: (§2)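 Day 14 MDM were acutely infected with HIV-1 Ba-L at MOI 0.05 for 3 h, washed three times with PBS, then cultured a further 7 days in DMEM10+ with 10 μM compound or equal DMSO. Virus release was measured as supernatant RT activity on day 21 of culture, relative to DMSO controls.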

MDM [16] = assay: Inhibition of Vpu ion channel in 0.05 MOI HIV1 Ba-L acutely infected in 14 days differentiated human MDM cells assessed as reverse transcriptase activity after 21 days relative to control; format: cell-based; conditions: Human immunodeficiency virus 1; outline: as §2
MDM [17] = assay: Inhibition of Vpu ion channel in 0.05 MOI HIV1 Ba-L chronically infected in 14 days differentiated human MDM cells assessed as viral inhibition measured after treatment at 11 th day postinfection; format: cell-based; conditions: Human immunodeficiency virus 1
MDM [18] = assay: Inhibition of Vpu ion channel in 0.05 MOI HIV1 Ba-L chronically infected in 7 days differentiated human MDM cells assessed as reverse transcriptase activity after 21 days; format: cell-based; conditions: Human immunodeficiency virus 1
Outline: (§3)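 Chronic infection model: MDM were incubated with HIV-1 Ba-L for 3 h and left 7 days unwashed, then washed three times and given a single 10 μM dose (DMSO control). Supernatants were sampled routinely for RT activity. In the washout arm, compound was removed and cells kept drug-free for an additional 20 days.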

MDM [19] = assay: Inhibition of Vpu ion channel in 0.05 MOI HIV1 Ba-L chronically infected in 7-14 days differentiated human MDM cells assessed as viral inhibition at 10 uM after 7 days post treatment; format: cell-based; conditions: Human immunodeficiency virus 1; outline: as §3
MDM [20] = assay: Inhibition of Vpu ion channel activity in 0.05 MOI HIV1 Ba-L chronically infected in 7-14 days differentiated human MDM cells assessed as viral inhibition measured after 7 days; format: cell-based; conditions: Human immunodeficiency virus 1
Outline: (§4)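 Day 14 MDM from 3 seronegative donors were infected with HIV-2, or with HIV-1 Ba-L as a positive control, at MOI 0.05 for 7 days. Cells were then washed free of extracellular virus and cultured ± 10 μM compound for a further 7 days. Day 28 supernatants were assayed for RT activity by chemiluminescent ELISA, with recombinant RT as the standard.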

[21] = tested on: Human immunodeficiency virus 2; assay: Antiviral activity against 0.05 MOI HIV2 chronically infected in 7-14 days differentiated human MDM cells assessed as viral inhibition measured after 7 days; format: functional, organism-based; outline: as §4
[22] = tested on: Human immunodeficiency virus 2; assay: Antiviral activity against 0.05 MOI HIV2 cytopathic strain chronically infected in 7-14 days differentiated human MDM cells assessed as viral inhibition measured after 7 days; format: functional
Outline: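 Day 14 MDM from three seronegative donors were infected at MOI 0.05 for 7 days, then washed free of extracellular virus. Cultures then ran a further 7 days with or without 10 μM BIT225, from day 21. Day 28 supernatants were assayed by RT activity ELISA. Percent inhibition was taken versus untreated controls, as mean of three donors.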

[23] = tested on: Human immunodeficiency virus 1; assay: Antiviral activity against HIV1 Ba-L in human MDM assessed as inhibition integration of virus to host cell genome at 0.3125 to 10 uM; format: functional, organism-based
[24] = tested on: Human immunodeficiency virus 1; assay: Antiviral activity against HIV1 Ba-L in human MDM assessed as inhibition integration of virus to host cell genome at 100 nM; format: functional, organism-based
MT2 [25] = assay: Inhibition of Vpu ion channel in 0.05 MOI HIV1 infected in MT2 cells assessed as viral inhibition measured after 7 days by […]; conditions: Human immunodeficiency virus 1
PM1 = assay: Inhibition of Vpu ion channel in 0.05 MOI HIV1 NL4-3 infected in PM1 cells assessed as viral inhibition measured after 7 days by […]; conditions: Human immunodeficiency virus 1
MT2 [26] = assay: Inhibition of Vpu ion channel in 0.05 MOI HIV1 NL4-3 infected in MT2 cells assessed as viral inhibition measured at 10 uM after 7 days by […]; conditions: Human immunodeficiency virus 1

Cn1cc(-c2cccc3cc(C(=O)NC(=N)N)ccc23)cn1
viability at up to 10 µM [1]: > 96% | EC50 [2]: 1600 nM | EC50 [3]: 1500 nM | EC50 [4]: 1900 nM | EC50 [5]: 14400 nM | EC50 [6]: 2700 nM | selectivity ratio [7]: 39.3 | selectivity ratio [8]: 39.3 | Activity (MDM [9]): 98 | Activity (MDM [10]): Active | inhibition (MDM [11]): 82% | inhibition (MDM [12]): 90.4% | inhibition (MDM [13]): 98.1% | inhibition (MDM [14]): 90.3% | inhibition (MDM [15]): 38% | Activity (MDM [16]): < 6 U/ml | inhibition (MDM [17]): 86.3% | Activity (MDM [18]): < 2 U/ml | Activity (MDM [19]): Active | inhibition (MDM [20]): 66.6% | Activity [21]: inactive | inhibition (INH) [22]: 6.1% | Activity [23]: inactive | Activity [24]: Active | inhibition (MT2 [25]): 38.8% | inhibition (PM1): 93.1% | inhibition (MT2 [26]): 24%

— ChEMBL document CHEMBL1240369, “Antiviral efficacy of the novel compound BIT225 against HIV-1 release from human macrophages” (Antimicrob Agents Chemother, 2010)
